Values joined by “and” are separate entries in the source; they are usually repeats but may differ in a detail not shown here. Equal values may be shown once.
Legend:
Assay type in all cases: toxicity, cell-based
[1] = tested on: HEK-293T; assay: Multiplex assay against HEK293T; conditions: human
Summary of the method: (§1)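 Four dyes were applied at seeding to live cells: Hoechst33342, BioTracker Green Microtubule Cytoskeleton Dye, MitoTracker Red and Annexin V Alexa Fluor 680. Imaging after compound addition used a CQ1 microscope at 37°C and 5% CO2. CellPathfinder machine-learning gating then sorted cells into Hoechst high-intensity objects or normal cells, normal cells into healthy, pyknosed or fragmented nuclei, and pyknosed cells into mitotic or apoptotic, with tubulin, mitochondrial-mass and membrane-permeability phenotypes given as per cents of healthy-nucleus cells.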

[2] = tested on: Fibroblast; assay: Multiplex assay against human fibroblast; summary of the method: as §1
[3] = tested on: U2OS; assay: Multiplex assay against U2OS; conditions: human; summary of the method: as §1
[4] = 12 h, 1 µM, compound concentration 1 uM
[5] = 12 h, 10 µM, compound concentration 10 uM
[6] = 24 h, 1 µM, compound concentration 1 uM
[7] = 24 h, 10 µM, compound concentration 10 uM
[8] = 48 h, 1 µM, compound concentration 1 uM
[9] = 48 h, 10 µM, compound concentration 10 uM

## N#Cc1c(N)nc(SCc2csc(-c3ccc(Cl)cc3)n2)c(C#N)c1-c1ccc(OCCO)cc1 [CAPADENOSON]
[1]; [4]
  Population Apoptotic (%): 36% and 54%
  Population Fragmented Nuclei (%): 6%
  Population Healthy Nuclei (%): 79% and 80%
  Population Hoechst High Intensity Objects (%): 8% and 4%
  Population Membrane Permeable-Phenotype (%): 0%
  Population Mitochondria Different-Phenotype (%): 59% and 60%
  Population Mitotic Cells (%): 63% and 45%
  Population Normal (%): 91% and 95%
  Population Pyknosed Nuclei (%): 13% and 12%
  Population Tubulin-Different-Phenotype (%): 44% and 34%
  Total Cell Count: 373 and 375
[1]; [5]
  Population Apoptotic (%): 57% and 70%
  Population Fragmented Nuclei (%): 7% and 6%
  Population Healthy Nuclei (%): 75% and 73%
  Population Hoechst High Intensity Objects (%): 12% and 14%
  Population Membrane Permeable-Phenotype (%): 0% and 1%
  Population Mitochondria Different-Phenotype (%): 82% and 85%
  Population Mitotic Cells (%): 42% and 29%
  Population Normal (%): 87% and 85%
  Population Pyknosed Nuclei (%): 17% and 20%
  Population Tubulin-Different-Phenotype (%): 62% and 63%
  Total Cell Count: 307 and 388
[1]; [6]
  Population Apoptotic (%): 36% and 37%
  Population Fragmented Nuclei (%): 5% and 7%
  Population Healthy Nuclei (%): 76% and 79%
  Population Hoechst High Intensity Objects (%): 6% and 4%
  Population Membrane Permeable-Phenotype (%): 2% and 0%
  Population Mitochondria Different-Phenotype (%): 38% and 44%
  Population Mitotic Cells (%): 63% and 62%
  Population Normal (%): 93% and 95%
  Population Pyknosed Nuclei (%): 17% and 12%
  Population Tubulin-Different-Phenotype (%): 34% and 23%
  Total Cell Count: 450 and 456
[1]; [7]
  Population Apoptotic (%): 65% and 73%
  Population Fragmented Nuclei (%): 8% and 4%
  Population Healthy Nuclei (%): 68%
  Population Hoechst High Intensity Objects (%): 14% and 13%
  Population Membrane Permeable-Phenotype (%): 0%
  Population Mitochondria Different-Phenotype (%): 94% and 89%
  Population Mitotic Cells (%): 34% and 26%
  Population Normal (%): 85% and 86%
  Population Pyknosed Nuclei (%): 22% and 26%
  Population Tubulin-Different-Phenotype (%): 62% and 61%
  Total Cell Count: 319 and 391
[1]; [8]
  Population Apoptotic (%): 31% and 32%
  Population Fragmented Nuclei (%): 10% and 11%
  Population Healthy Nuclei (%): 79% and 80%
  Population Hoechst High Intensity Objects (%): 4% and 3%
  Population Membrane Permeable-Phenotype (%): 1% and 2%
  Population Mitochondria Different-Phenotype (%): 32% and 23%
  Population Mitotic Cells (%): 68% and 67%
  Population Normal (%): 95% and 96%
  Population Pyknosed Nuclei (%): 10% and 8%
  Population Tubulin-Different-Phenotype (%): 23% and 18%
  Total Cell Count: 621 and 787
[1]; [9]
  Population Apoptotic (%): 66% and 63%
  Population Fragmented Nuclei (%): 11% and 12%
  Population Healthy Nuclei (%): 68% and 73%
  Population Hoechst High Intensity Objects (%): 12% and 10%
  Population Membrane Permeable-Phenotype (%): 0%
  Population Mitochondria Different-Phenotype (%): 89% and 88%
  Population Mitotic Cells (%): 33% and 36%
  Population Normal (%): 87% and 89%
  Population Pyknosed Nuclei (%): 20% and 14%
  Population Tubulin-Different-Phenotype (%): 67% and 64%
  Total Cell Count: 406 and 423
[2]; [4]
  Population Apoptotic (%): 43% and 27%
  Population Healthy Nuclei (%): 80% and 43%
  Population Hoechst High Intensity Objects (%): 2% and 1%
  Population Membrane Permeable-Phenotype (%): 0% and 5%
  Population Mitochondria Different-Phenotype (%): 10% and 11%
  Population Mitotic Cells (%): 56% and 72%
  Population Normal (%): 97% and 98%
  Population Pyknosed Nuclei (%): 11% and 25%
  Population Tubulin-Different-Phenotype (%): 38% and 55%
  Total Cell Count: 139 and 157
[2]; [5]
  Population Apoptotic (%): 31% and 41%
  Population Fragmented Nuclei (%): 23% and 41%
  Population Healthy Nuclei (%): 50% and 29%
  Population Hoechst High Intensity Objects (%): 1% and 8%
  Population Membrane Permeable-Phenotype (%): 0% and 20%
  Population Mitochondria Different-Phenotype (%): 10% and 14%
  Population Mitotic Cells (%): 68% and 58%
  Population Normal (%): 98% and 91%
  Population Pyknosed Nuclei (%): 25% and 29%
  Population Tubulin-Different-Phenotype (%): 80% and 97%
  Total Cell Count: 172 and 128
[2]; [6]
  Population Apoptotic (%): 72% and 48%
  Population Healthy Nuclei (%): 80% and 44%
  Population Hoechst High Intensity Objects (%): 1% and 4%
  Population Membrane Permeable-Phenotype (%): 0% and 6%
  Population Mitotic Cells (%): 27% and 51%
  Population Normal (%): 98% and 95%
  Population Pyknosed Nuclei (%): 8% and 20%
  Population Tubulin-Different-Phenotype (%): 34% and 71%
  Total Cell Count: 139 and 148
[2]; [7]
  Population Apoptotic (%): 38% and 41%
  Population Fragmented Nuclei (%): 26% and 43%
  Population Healthy Nuclei (%): 52% and 28%
  Population Hoechst High Intensity Objects (%): 2% and 6%
  Population Membrane Permeable-Phenotype (%): 0% and 17%
  Population Mitochondria Different-Phenotype (%): 26% and 25%
  Population Mitotic Cells (%): 61% and 58%
  Population Normal (%): 97% and 93%
  Population Pyknosed Nuclei (%): 20% and 27%
  Population Tubulin-Different-Phenotype (%): 67% and 94%
  Total Cell Count: 179 and 131
[2]; [8]
  Population Apoptotic (%): 88% and 69%
  Population Fragmented Nuclei (%): 16% and 38%
  Population Healthy Nuclei (%): 77% and 43%
  Population Hoechst High Intensity Objects (%): 2%
  Population Membrane Permeable-Phenotype (%): 0% and 6%
  Population Mitochondria Different-Phenotype (%): 7% and 12%
  Population Mitotic Cells (%): 11% and 30%
  Population Normal (%): 97%
  Population Pyknosed Nuclei (%): 6% and 17%
  Population Tubulin-Different-Phenotype (%): 37% and 60%
  Total Cell Count: 147 and 151
[2]; [9]
  Population Apoptotic (%): 81% and 36%
  Population Fragmented Nuclei (%): 32% and 57%
  Population Healthy Nuclei (%): 53% and 29%
  Population Hoechst High Intensity Objects (%): 2% and 0%
  Population Membrane Permeable-Phenotype (%): 0% and 11%
  Population Mitochondria Different-Phenotype (%): 32% and 30%
  Population Normal (%): 97% and 100%
  Population Pyknosed Nuclei (%): 14% and 13%
  Population Tubulin-Different-Phenotype (%): 78% and 95%
  Total Cell Count: 187 and 142
[3]; [4]
  Population Apoptotic (%): 78% and 80%
  Population Fragmented Nuclei (%): 25% and 18%
  Population Healthy Nuclei (%): 65% and 75%
  Population Hoechst High Intensity Objects (%): 5% and 1%
  Population Membrane Permeable-Phenotype (%): 14% and 5%
  Population Mitochondria Different-Phenotype (%): 4% and 2%
  Population Mitotic Cells (%): 21% and 20%
  Population Normal (%): 94% and 98%
  Population Pyknosed Nuclei (%): 8% and 6%
  Population Tubulin-Different-Phenotype (%): 10% and 1%
  Total Cell Count: 236 and 150
[3]; [5]
  Population Apoptotic (%): 64% and 68%
  Population Fragmented Nuclei (%): 35% and 24%
  Population Healthy Nuclei (%): 40% and 56%
  Population Hoechst High Intensity Objects (%): 5% and 0%
  Population Membrane Permeable-Phenotype (%): 70% and 49%
  Population Mitochondria Different-Phenotype (%): 37% and 61%
  Population Mitotic Cells (%): 35% and 31%
  Population Normal (%): 94% and 99%
  Population Pyknosed Nuclei (%): 24% and 18%
  Population Tubulin-Different-Phenotype (%): 65% and 70%
  Total Cell Count: 255 and 102
[3]; [6]
  Population Apoptotic (%): 87% and 61%
  Population Fragmented Nuclei (%): 23% and 16%
  Population Healthy Nuclei (%): 64% and 71%
  Population Hoechst High Intensity Objects (%): 3% and 0%
  Population Membrane Permeable-Phenotype (%): 9% and 5%
  Population Mitochondria Different-Phenotype (%): 4% and 2%
  Population Normal (%): 96% and 99%
  Population Pyknosed Nuclei (%): 12%
  Population Tubulin-Different-Phenotype (%): 6% and 2%
  Total Cell Count: 263 and 176
[3]; [7]
  Population Apoptotic (%): 71% and 69%
  Population Fragmented Nuclei (%): 36% and 25%
  Population Healthy Nuclei (%): 37% and 49%
  Population Hoechst High Intensity Objects (%): 5% and 2%
  Population Membrane Permeable-Phenotype (%): 47% and 34%
  Population Mitochondria Different-Phenotype (%): 38% and 58%
  Population Mitotic Cells (%): 28% and 30%
  Population Normal (%): 94% and 97%
  Population Pyknosed Nuclei (%): 26% and 24%
  Population Tubulin-Different-Phenotype (%): 47% and 60%
  Total Cell Count: 253 and 95
[3]; [8]
  Population Apoptotic (%): 80% and 84%
  Population Fragmented Nuclei (%): 23% and 12%
  Population Healthy Nuclei (%): 67% and 79%
  Population Hoechst High Intensity Objects (%): 3% and 0%
  Population Membrane Permeable-Phenotype (%): 9% and 6%
  Population Mitochondria Different-Phenotype (%): 6% and 3%
  Population Mitotic Cells (%): 20% and 15%
  Population Normal (%): 96% and 99%
  Population Pyknosed Nuclei (%): 8%
  Population Tubulin-Different-Phenotype (%): 6% and 5%
  Total Cell Count: 355 and 220
[3]; [9]
  Population Apoptotic (%): 86% and 66%
  Population Fragmented Nuclei (%): 44% and 30%
  Population Healthy Nuclei (%): 30% and 49%
  Population Hoechst High Intensity Objects (%): 5% and 4%
  Population Membrane Permeable-Phenotype (%): 46% and 45%
  Population Mitochondria Different-Phenotype (%): 31% and 45%
  Population Mitotic Cells (%): 13% and 33%
  Population Normal (%): 94% and 95%
  Population Pyknosed Nuclei (%): 25% and 20%
  Population Tubulin-Different-Phenotype (%): 37% and 50%
  Total Cell Count: 285 and 109

— ChEMBL document CHEMBL5724801, “EUbOPEN Chemogenomics Library - Multiplex” (2024)
